According to ChEMBL document CHEMBL4024771, “Optimization of Orally Bioavailable Enhancer of Zeste Homolog 2 (EZH2) Inhibitors Using Ligand and Property-Based Design Strategies: Identification of Development Candidate …” (J Med Chem, 2018):
Values after ≈ are worked out from the molar mass of the structure shown.

How the values were obtained:
[1] = target: Histone-lysine N-methyltransferase EZH2 (Homo sapiens, UniProt Q15910); experiment: Inhibition of EZH2 in human KARPAS422 cells assessed as reduction in H3K27me3 level after 72 hrs by ELISA
[2] = target: Histone-lysine N-methyltransferase EZH2 (Homo sapiens, UniProt Q15910, Y641N); experiment: Inhibition of EZH2 Y641N mutant (unknown origin) using oligonucleosomes as substrate after 60 mins in presence of [3H]SAM by scintillation counting analysis
KARPAS-422 = experiment: Antiproliferative activity against human KARPAS422 cells after 72 hrs by resazurin assay; assay type: functional, cell-based
Liver = experiment: (§1) Intrinsic clearance in human liver microsomes assessed per mg protein at 1 uM preincubated for 10 mins followed by NADPH addition measured after 45 mins by LC-MS/MS analysis; assay type: ADME, microsome; settings: microsomes, 0.75 h, 1 µM
Method in brief: (§2)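 Test compound (1 μM) with pooled liver microsomes (0.8 mg/mL protein) in 100 mM potassium phosphate pH 7.4, 10 min preincubation, started with 2 mM NADPH, 45 min at 37 °C, in triplicate. Samples quenched with cold methanol containing buspirone internal standard, analysed by LC−MS/MS. CLint derived from t1/2 of parent loss (log-linear slope).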

[3] = Kinetic solubility of the compound; assay type: physicochemical; settings: for solubility kinetic: read-out: Kinetic_solubility
[4] = Passive permeability in MDCK cells at 2 uM after 90 mins by LC-MS/MS analysis; assay type: ADME, cell-based, Canis lupus familiaris; settings: dog; for Papp at […], 2 µM: MDCK, read-out: permeability
Method in brief: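 Low-efflux MDCK cells (MDCK-LE) on 96-well inserts, used on day 4. Monodirectional transport of 2 μM drug in transport buffer with 0.1% DMSO at 37 °C. Donor and receiver sampled at 0 and 90 min for LC−MS/MS. Donor pH 6.5 and 7.4, receiver pH 7.4.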

[5] = Lipophilicity, log D of the compound at pH 7.4; settings: buffer
[6] = as §1; assay type: ADME, microsome; settings: liver microsomes, read-out: CLH; method in brief: as §2
[7] = Thermodynamic solubility in water at 25 degC using crystalline form; assay type: physicochemical; settings: read-out: Therm_solubility
[8] = Clearance in human hepatocytes assessed per million cells; assay type: ADME, cell-based, Hepatocyte; settings: read-out: CLH

Chain of Histone-lysine N-methyltransferase EZH2 (Homo sapiens, UniProt Q15910) (Q15910 whole entry): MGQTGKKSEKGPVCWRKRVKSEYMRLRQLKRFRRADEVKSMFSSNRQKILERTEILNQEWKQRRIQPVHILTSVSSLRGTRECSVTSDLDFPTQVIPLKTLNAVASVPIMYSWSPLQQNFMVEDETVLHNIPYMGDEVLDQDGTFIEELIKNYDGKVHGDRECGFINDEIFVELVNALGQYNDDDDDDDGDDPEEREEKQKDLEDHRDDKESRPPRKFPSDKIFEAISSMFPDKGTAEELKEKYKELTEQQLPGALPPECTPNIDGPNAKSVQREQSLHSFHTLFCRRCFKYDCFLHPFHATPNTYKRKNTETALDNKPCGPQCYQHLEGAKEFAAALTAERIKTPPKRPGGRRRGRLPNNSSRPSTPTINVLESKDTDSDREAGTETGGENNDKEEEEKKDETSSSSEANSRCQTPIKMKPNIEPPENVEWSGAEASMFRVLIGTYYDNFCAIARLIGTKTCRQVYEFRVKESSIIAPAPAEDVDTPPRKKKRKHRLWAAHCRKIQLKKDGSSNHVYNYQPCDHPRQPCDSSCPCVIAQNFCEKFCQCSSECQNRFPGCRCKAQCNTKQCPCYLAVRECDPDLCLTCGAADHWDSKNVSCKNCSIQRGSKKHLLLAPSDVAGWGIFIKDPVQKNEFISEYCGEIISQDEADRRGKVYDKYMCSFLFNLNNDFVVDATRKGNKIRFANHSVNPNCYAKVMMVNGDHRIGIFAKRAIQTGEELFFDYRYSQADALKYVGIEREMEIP
Chain of Histone-lysine N-methyltransferase EZH2 (Homo sapiens, UniProt Q15910, Y641N) (Q15910 whole entry Y641N): as the sequence (Q15910 whole entry) above, with Y641N counted along it

Compound	IC50 [1] [nM]	Ki [2] [nM]	IC50 (KARPAS-422; karpas-422) [nM]	microsomal CLint (Liver) [µL/min/mg]	Kinetic_solubility [3] [µM]	Papp at […], 2 µM [4] [×10⁻⁶ cm/s]	logD ([5]; pH 7.4, logD)	solubility kinetic [3] [µM]	IC50 (KARPAS-422; Homo sapiens, KARPAS-422, 72 h) [nM]	microsomal CLint at 1 µM [6] [µL/min/mg]	solubility thermodynamic [7] [µg/mL]	hepatocyte CLint [8] [µL/min/1e6 cells]	permeability ([4]; mdck, […], 2 µM) [×10⁻⁶ cm/s]	logD ([5]; pH 7.4)
CCC(O)c1cc(Cl)c2c(c1Cl)C(=O)N(Cc1c(C)cc(C)[nH]c1=O)CC2 (single isomer, unassigned; (+))	1050	130	714	18	59	15	3.1	–	–	–	–	–	–	–
COc1cc(C)[nH]c(=O)c1CN1CCc2c(Cl)cc(C(OC)C3(C)COC3)c(Cl)c2C1=O (single isomer, unassigned; (+))	8	0.7	9	207	–	5.7	2.3	486 (≈ 234 µg/mL)	–	–	–	–	–	–
COC(c1cc(Cl)c2c(c1Cl)C(=O)N(Cc1c(C)cc(C)[nH]c1=O)CC2)C1CCN(C)CC1 (single isomer, unassigned; (+))	9	< 0.1	11	< 10.2	–	2.7	1.4	639 (≈ 315 µg/mL)	–	–	–	–	–	–
COC(c1cc(Cl)c2c(c1Cl)C(=O)N(Cc1c(C)cc(C)[nH]c1=O)CC2)C1CCOC1 (single isomer, unassigned; (+)-10a)	7	0.6	25	108	436	17.1	3	–	–	–	–	–	–	–
COC(c1cc(Cl)c2c(c1Cl)C(=O)N(Cc1c(C)cc(C)[nH]c1=O)CC2)C1CCN(C2COC2)CC1 (single isomer, unassigned; (+))	16	0.64	25	72.7	–	7	2.7	523 (≈ 280 µg/mL)	–	–	–	–	–	–
Cc1cc(C)c(CN2CCc3c(Cl)cc([C@H](C)CO)c(Cl)c3C2=O)c(=O)[nH]1	129	17	–	–	–	12.4	2.6	131 (≈ 53.6 µg/mL)	186	15.8	34 (≈ 83.1 µM)	–	–	–
COC(c1cc(Cl)c2c(c1Cl)C(=O)N(Cc1c(C)cc(C)[nH]c1=O)CC2)C1CCOCC1 (single isomer, unassigned; (+))	9	0.1	19	129	–	13.3	3.4	57.5 (≈ 27.6 µg/mL)	–	–	–	–	–	–
Cc1cc(C)c(CN2CCc3c(Cl)cc(-c4c(C)noc4C)c(Cl)c3C2=O)c(=O)[nH]1	17	1.15	–	–	–	15.7	–	93 to 95 (≈ 41.5 to 42.4 µg/mL)	23	107 to 169	2 (≈ 4.48 µM)	75	–	–
CCOC(c1cc(Cl)c2c(c1Cl)C(=O)N(Cc1c(C)cc(C)[nH]c1=O)CC2)C1CS(=O)(=O)C1 (single isomer, unassigned; (+))	62	2.9	34	124	–	12	2.4	453 (≈ 233 µg/mL)	–	–	–	–	–	–
COC(c1cc(Cl)c2c(c1Cl)C(=O)N(Cc1c(C)cc(C)[nH]c1=O)CC2)C1CCN(C(=O)CO)CC1 (stereo in doubt; (+)-16a)	13	0.25	21	42	–	7.3	2.2	508 (≈ 273 µg/mL)	–	–	–	–	–	–
CCC(CO)c1cc(Cl)c2c(c1Cl)C(=O)N(Cc1c(C)cc(C)[nH]c1=O)CC2 (single isomer, unassigned; (+))	139	4.6	124	66.3	324	10.9	2.8	–	–	–	–	–	–	–
CCOC(c1cc(Cl)c2c(c1Cl)C(=O)N(Cc1c(C)cc(C)[nH]c1=O)CC2)C1CS(=O)(=O)C1 (single isomer, unassigned)	6080	460	5560	45.7	446	–	–	–	–	–	–	–	7.7	2.3
Cc1cc(C)c(CN2CCc3c(Cl)cc(C(CO)C4CCOC4)c(Cl)c3C2=O)c(=O)[nH]1 (stereo in doubt; (-)-6b)	15	0.38	17	25.9	508	2.5	2.1	–	–	–	–	–	–	–
